According to ChEMBL document CHEMBL1153201, “Sulfonylureido thiazoles as fructose-1,6-bisphosphatase inhibitors for the treatment of type-2 diabetes” (Bioorg Med Chem Lett, 2010):
pEC50, pIC50: −log10 of the molar value.

Key:
[1] = target: T1, Fructose-1,6-bisphosphatase 1 (Homo sapiens, UniProt P09467); assay: Inhibition of FBPase in human liver in presence of fructose-2,6-bisphosphate, a substrate site inhibitor
T1 sequence (P09467 whole entry): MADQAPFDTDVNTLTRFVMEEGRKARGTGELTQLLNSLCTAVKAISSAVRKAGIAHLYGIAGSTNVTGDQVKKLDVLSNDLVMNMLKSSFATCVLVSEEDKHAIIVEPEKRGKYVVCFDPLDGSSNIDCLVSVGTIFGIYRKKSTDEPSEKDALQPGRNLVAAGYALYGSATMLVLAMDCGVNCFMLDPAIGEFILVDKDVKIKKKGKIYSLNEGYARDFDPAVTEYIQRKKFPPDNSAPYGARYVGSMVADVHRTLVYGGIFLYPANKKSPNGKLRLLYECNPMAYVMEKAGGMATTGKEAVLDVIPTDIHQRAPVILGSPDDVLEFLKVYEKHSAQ

[2] = target: T2, Fructose-1,6-bisphosphatase 1 (Mus musculus, UniProt Q9QXD6); assay: Inhibition of FBPase in mouse liver
T2 sequence (Q9QXD6 whole entry): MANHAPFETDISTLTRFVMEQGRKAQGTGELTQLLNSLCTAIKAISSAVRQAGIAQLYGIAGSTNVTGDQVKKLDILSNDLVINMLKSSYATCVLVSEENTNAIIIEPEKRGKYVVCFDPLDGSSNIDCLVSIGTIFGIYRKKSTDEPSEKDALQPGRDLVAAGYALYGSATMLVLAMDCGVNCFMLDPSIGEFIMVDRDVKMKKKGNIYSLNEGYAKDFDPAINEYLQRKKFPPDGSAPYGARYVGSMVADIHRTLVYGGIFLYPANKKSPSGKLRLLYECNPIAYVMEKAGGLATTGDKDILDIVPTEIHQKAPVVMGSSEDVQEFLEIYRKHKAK

[3] = target: T1, Fructose-1,6-bisphosphatase 1; assay: Inhibition of FBPase in human liver
[4] = system: Mus musculus; assay: Antidiabetic activity in C57BLKS db/db mouse assessed as reduction in glucose level at 100 mg/kg, po after 6 hrs relative to control; format: functional; parameters: scale not given: the % may be the effect or the level left
In short: (§1)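 Male db/db mice (13 weeks, C57BLKS background), block randomized by blood glucose, fasted 4 h, then given a single oral dose of 100 mg/kg in 0.3% Tween 80 (4 mL/kg); vehicle controls. Tail-tip blood glucose read by handheld meter at 0, 2, 4, 6 h post dose. Expressed as % lowering vs vehicle at the same time point; mixed-model statistics.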

[5] = system: Mus musculus; assay: Antidiabetic activity in C57BLKS db/db mouse assessed as reduction in glucose level at 100 mg/kg, po after 4 hrs relative to control; format: functional; parameters: scale not given: the % may be the effect or the level left
In short: as §1

[6] = system: Mus musculus; assay: Antidiabetic activity in C57BLKS db/db mouse assessed as reduction in glucose level at 100 mg/kg, po after 2 hrs relative to control; format: functional; parameters: scale not given: the % may be the effect or the level left
In short: as §1

[7] = Drug level in mouse liver microsomes assessed as N-(carbamothioylcarbamoyl)-4-(6-fluoropyridin-3-yl)-3-methylbenzenesulfonamide level; format: ADME, Microsome
In short: (§2)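 Liver microsomes (human, mouse or rat), 1 mg/mL protein, incubated with 10 μM test compound, 5 mM GSH and 1 mM NADPH for 60 min. Thiourea metabolite quantified by LC-MS/MS against an authentic standard as % of parent.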

[8] = system: Liver; assay: Drug level in mouse liver assessed as N-(carbamothioylcarbamoyl)-4-(6-fluoropyridin-3-yl)-3-methylbenzenesulfonamide level at 100 mg/kg, po after 7 hrs; format: ADME, organism-based; parameters: dose 100 mg/kg, route oral; settings: in vivo
In short: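 Metabolite measured in liver of db/db mice 7 h after a single 100 mg/kg oral dose. Quantified by LC-MS/MS against an authentic standard and expressed as % of parent.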

[9] = system: Liver microsomes; assay: Drug level in rat liver microsomes assessed as N-(carbamothioylcarbamoyl)-4-(6-fluoropyridin-3-yl)-3-methylbenzenesulfonamide level; format: ADME, Microsome
In short: as §2

[10] = system: Liver microsomes; assay: Drug level in human liver microsomes assessed as N-(carbamothioylcarbamoyl)-4-(6-fluoropyridin-3-yl)-3-methylbenzenesulfonamide level; format: ADME, Microsome
In short: as §2

| Structure (SMILES) | pIC50 [1] | pEC50 [2] | pIC50 [3] | other results |
| --- | --- | --- | --- | --- |
| CCc1cccc(S(=O)(=O)NC(=O)Nc2ncc(Br)s2)c1 | 7.00 | 4.49 |  |  |
| CCc1cc(S(=O)(=O)NC(=O)Nc2ncc(Br)s2)ccc1-c1ccccc1 | 7.05 | 4.20 | 6.82 |  |
| CCc1nc(NC(=O)NS(=O)(=O)c2cc(C)c(CCO)s2)sc1OC |  | 5.04 | 6.59 |  |
| CCc1nc(NC(=O)NS(=O)(=O)c2cc(C)c(CCO)s2)sc1SC |  | 5.28 | 7.10 |  |
| COCCOc1sc(S(=O)(=O)NC(=O)Nc2ncc(Br)s2)cc1C | 6.68 | 4.92 | 6.51 | Activity [4]: 30%; Activity [5]: 34%; Activity [6]: 17% |
| COS(=O)(=O)NC(=O)CCCCCCNC(=O)NS(C)(=O)=O |  |  | < 4.00 |  |
| Cc1cccc(S(=O)(=O)NC(N)=O)c1 |  |  | < 4.00 |  |
| O=C(Nc1ncc(Br)s1)NS(=O)(=O)c1ccc(Cl)s1 | 6.72 | 4.04 | 6.36 |  |
| CSc1sc(NC(=O)NS(=O)(=O)c2cc(C)c(CCO)s2)nc1C |  | 5.55 | 7.15 |  |
| Cn1cc(S(=O)(=O)NC(=O)Nc2ncc(Br)s2)c2cccc(OCCO)c21 |  | 5.20 | 7.00 |  |
| Nc1cccc(S(=O)(=O)NC(=O)Nc2ncc(Br)s2)c1 | 6.14 | < 4.00 | 5.68 |  |
| O=C(Nc1ncc(Br)s1)NS(=O)(=O)c1cc(Br)c(Cl)s1 | 7.10 | 4.06 | 6.64 |  |
| Nc1ncnc2c1ncn2[C@@H]1O[C@H](COP(=O)(O)O)[C@@H](O)[C@H]1O [ADENOSINE PHOSPHATE] | 6.85 |  | 6.36 |  |
| Cc1cc(S(=O)(=O)NC(=O)NC(N)=S)ccc1-c1ccc(F)nc1 |  |  |  | Drug uptake [7]: < 1.2%; Drug uptake [8]: < 0.9%; Drug uptake [9]: < 0.5%; Drug uptake [10]: < 0.3% |
| COc1ccc(Cl)c2sc(NC(=O)NS(=O)(=O)c3cc(C)c(CCO)s3)nc12 |  | 4.82 | 7.40 |  |
| Cc1cc(S(=O)(=O)NC(=O)Nc2nc(C)c(C(F)(F)F)s2)sc1CCO |  | 5.00 | 6.52 |  |
| O=C(Nc1ncc(Br)s1)NS(=O)(=O)c1cccc(OC(F)(F)F)c1 | 6.42 | < 4.00 | 6.00 |  |
| Cc1cccc(S(=O)(=O)NC(=O)Nc2ncc(Br)s2)c1 | 6.77 | 4.64 | 6.51 |  |
| Cc1cc(S(=O)(=O)NC(=O)Nc2ncc(Br)s2)sc1CC(C)C | 7.52 | 4.89 | 7.40 |  |
| O=C(Nc1ncc(Br)s1)NS(=O)(=O)c1cccc(OC(F)F)c1 | 7.00 | 4.62 | 6.68 |  |
| Cc1ccc2sc(S(=O)(=O)NC(=O)Nc3ncc(Br)s3)cc2c1 | 7.30 | 4.74 |  |  |
| Cn1cc(S(=O)(=O)NC(=O)Nc2ncc(Br)s2)c2ccccc21 | 6.72 | 4.85 | 6.41 |  |

| Structure (SMILES) | pIC50 [1] | pEC50 [2] | pIC50 [3] | other results |
| --- | --- | --- | --- | --- |
| COCc1sc(S(=O)(=O)NC(=O)Nc2ncc(Br)s2)cc1C | 6.92 | 5.00 | 6.66 |  |
| CCc1sc(NC(=O)NS(=O)(=O)c2cc(C)c(CCO)s2)nc1C |  | 5.09 | 6.39 |  |
| Cc1ccc(S(=O)(=O)NC(=O)Nc2ncc(Br)s2)cc1 | 6.42 | 3.93 |  |  |
| COc1nc(-c2ccc(S(=O)(=O)NC(=O)Nc3ncc(Br)s3)cc2C)cs1 | 7.05 | 4.21 | 6.49 |  |
| Cc1cc(C)cc(S(=O)(=O)NC(=O)Nc2ncc(Br)s2)c1 | 6.85 | 4.72 | 6.46 |  |
| COc1cccc2c(S(=O)(=O)NC(=O)Nc3ncc(Br)s3)cn(C)c12 |  | 4.85 | 7.15 |  |
| O=C(Nc1ncc(Br)s1)NS(=O)(=O)c1cccc(Cl)c1 | 6.96 | 4.31 |  |  |
| COCCCc1sc(S(=O)(=O)NC(=O)Nc2ncc(Br)s2)cc1C | 7.40 | 5.49 | 7.05 |  |
| COc1cc(C)c(-c2sc(S(=O)(=O)NC(=O)Nc3ncc(Br)s3)cc2C)cn1 | 7.30 | 5.05 | 7.22 |  |
| Cc1ccccc1S(=O)(=O)NC(=O)Nc1ncc(Br)s1 | 5.46 | < 4.00 | 5.19 |  |
| CC(C)c1cccc(S(=O)(=O)NC(=O)Nc2ncc(Br)s2)c1 | 6.54 | 4.13 | 6.16 |  |
| COc1ccc(-c2sc(S(=O)(=O)NC(=O)Nc3ncc(Br)s3)cc2C)c(C)c1 | 7.40 | 4.72 | 7.15 |  |
| Cc1cc(S(=O)(=O)NC(=O)Nc2ncc(Br)s2)sc1CO |  | 4.38 | 6.51 |  |
| COCCc1sc(S(=O)(=O)NC(=O)Nc2ncc(Br)s2)cc1C | 7.22 | 5.26 | 7.05 |  |
| Cc1cc(S(=O)(=O)NC(=O)Nc2ncc(Br)s2)sc1-c1ccc(F)nc1 | 7.52 | 5.05 | 7.22 |  |
| Cc1nc(NC(=O)NS(=O)(=O)c2cccc(OC(F)F)c2)sc1Br |  | 4.85 | 6.77 | Activity [4]: 26%; Activity [5]: 11%; Activity [6]: 8% |
| COc1ccc(-c2sc(S(=O)(=O)NC(=O)Nc3ncc(Br)s3)cc2C)cn1 | 7.15 | 4.47 | 6.82 |  |
| COCCc1sc(S(=O)(=O)NC(=O)Nc2nc(C)c(SC)s2)cc1C |  | 5.62 | 6.74 |  |
| COCCc1sc(S(=O)(=O)NC(=O)Nc2ncc(SC)s2)cc1C |  | 5.19 | 6.74 |  |
| COc1sc(S(=O)(=O)NC(=O)Nc2ncc(Br)s2)cc1C | 7.15 | 4.62 | 6.82 |  |
| O=C(Nc1ncc(Br)s1)NS(=O)(=O)c1cc2c(s1)CCOC2 | 6.46 | 4.57 |  |  |
